Key:
[1] = biological target: T1, Muscarinic acetylcholine receptor M4 (Homo sapiens, UniProt P08173); test: Positive allosteric modulation of human muscarinic acetylcholine M4/Gqi5 receptor expressed in CHO cells in presence of acetylcholine at EC20 concentration by calcium mobilization assay; assay type: functional, cell-based
T1 sequence (P08173 whole entry): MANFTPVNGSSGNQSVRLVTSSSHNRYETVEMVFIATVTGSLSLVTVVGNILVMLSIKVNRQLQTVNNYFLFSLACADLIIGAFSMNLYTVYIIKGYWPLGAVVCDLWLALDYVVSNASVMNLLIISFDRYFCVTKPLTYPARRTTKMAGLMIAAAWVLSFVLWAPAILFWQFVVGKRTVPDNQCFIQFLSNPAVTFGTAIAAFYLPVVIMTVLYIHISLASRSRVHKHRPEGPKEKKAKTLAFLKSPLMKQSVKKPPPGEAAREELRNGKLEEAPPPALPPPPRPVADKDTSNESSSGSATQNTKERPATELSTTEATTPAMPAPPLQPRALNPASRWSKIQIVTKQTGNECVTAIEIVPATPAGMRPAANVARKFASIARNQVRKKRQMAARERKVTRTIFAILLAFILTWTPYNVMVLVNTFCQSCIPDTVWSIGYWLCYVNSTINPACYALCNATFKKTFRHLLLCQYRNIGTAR

[2] = biological target: T2, Muscarinic acetylcholine receptor M4 (Homo sapiens) (UniProt P08173); test: Positive allosteric modulation of human muscarinic acetylcholine M4/Gqi5 receptor expressed in CHO cells in presence of acetylcholine at EC20 concentration by calcium mobilization assay relative to control; assay type: functional, cell-based
T2 sequence (whole entry): T1 sequence (P08173 whole entry)
In short: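 CHO cells stably expressing human M4 with a chimeric Gq protein were tested by calcium mobilization in the presence of an EC20 fixed concentration of acetylcholine. EC50 values come from concentration-response curves. Efficacy is given as % of the maximal acetylcholine response. Each value is n = 1 independent experiment run in triplicate.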

[3] = Intrinsic clearance in human liver microsomes; conditions: read-out: CLH
[4] = Brain to plasma partition coefficient, Kp of the compound in Sprague-Dawley rat at 0.2 mg/kg, iv measured at […]; assay type: ADME, organism-based; conditions: time 0.25 hrs
[5] = Intrinsic clearance in rat liver microsomes; conditions: read-out: CLH
[6] = filed as positive allosteric modulator

With `Cc1cc(C)c2c(n1)oc1c(NCc3ccc(C(C)(C)O)cc3)ncnc12` the EC50 ([1]; cho) was “Not Active”.

For `Cc1cc(C)c2c(n1)sc1c(C3CCN(c4cncc(F)c4)CC3)ncnc12`, the EC50 ([1]; cho) was “Not Active”.

With `Cc1cc(C)c2c(n1)sc1c(NCc3ncc(F)cn3)ncnc12` the EC50 ([1]; read-out: EC50) was > 10 µM and the %max [2] was 30%.

Molecule `Cc1cc(C)c2c(n1)sc1c(NCc3ccc4c(c3)COC4)ncnc12` has an EC50 ([1]; read-out: EC50) of 1.14 µM and a %max [2, 6] of 41%.

`Cc1cc(C)c2c(n1)sc1c(NCc3ccc(C(C)(C)O)cc3)ncnc12` showed a %max [2, 6] of 76%.

With `Cc1cc(C)c2c(n1)sc1c(NCc3cnc(C)nc3)ncnc12` the %max [2, 6] was 54%.

In the case of `Cc1cc(C)c2c(n1)sc1c(NCc3ccc(S(C)(=O)=O)cc3)ncnc12`, the predicted hepatic clearance [3] is reported as 12 mL/min/kg, the %max [2, 6] is reported as 42% and the Kp [4] is reported as 0.45. The predicted hepatic clearance [5] was 50 mL/min/kg.

Work on `Cc1cc(C)c2c(n1)sc1c(NCc3ccc(-n4ccnc4)nc3)ncnc12` yielded an EC50 ([1]; read-out: EC50) of 1.56 µM and a %max [2] of 34%.

For `Cc1cc(C)c2c(n1)sc1c(NCc3ccc(OC(F)(F)F)cc3)ncnc12`, the EC50 ([1]; cho) was “Not Active”.

With `Cc1cc(C)c2c(n1)sc1c(C3CCCCC3)ncnc12` the %max [2, 6] was 71%.

`Cc1cc(C)c2c(n1)sc1c(C3CCN(C(=O)C4CC4)CC3)ncnc12` showed a %max [2, 6] of 62%.

Molecule `Cc1cc(C)c2c(n1)sc1c(N3CC4CC4C3)ncnc12` (stereo not given) has a %max [2, 6] of 75%.

`Cc1cc(C)c2c(n1)sc1c(NC3CCC3)ncnc12` showed a %max [2, 6] of 76%.

In the case of `Cc1cc(C)c2c(n1)sc1c(NCc3ccc(C(C)(C)O)cc3)nccc12`, the predicted hepatic clearance [3] is reported as 15 mL/min/kg, the %max [2, 6] is reported as 101% and the Kp [4] is reported as 2.27. The predicted hepatic clearance [5] was 58 mL/min/kg.

For `Cc1ccc(CNc2ncnc3c2sc2nc(C)cc(C)c23)c(F)c1`, the EC50 ([1]; cho) was “Not Active”.

`Cc1cc(C)c2c(n1)oc1c(NC3CN(c4cc(Cl)ncc4Cl)C3)ncnc12` showed a %max [2, 6] of 49%.

For `Cc1cc(C)c2c(n1)oc1c(NC3CN(c4ncc(C(F)(F)F)cn4)C3)ncnc12`, the EC50 ([1]; cho) was “Not Active”.

`Cc1cc(C)c2c(n1)sc1c(NC3CN(c4ncc(C(F)(F)F)cn4)C3)ncnc12` showed a %max [2, 6] of 52%.

Work on `Cc1cc(C)c2c(n1)sc1c(NCc3ccc(C(C)(C)O)cc3F)ncnc12` yielded an EC50 ([1]; read-out: EC50) of 2.32 µM and a %max [2, 6] of 74%.

For `Cc1cc(C)c2c(n1)oc1c(N3CCCC3)ncnc12`, the EC50 ([1]; cho) was “Not Active”.

`Cc1cc(C)c2c(n1)sc1c(NC3CN(c4ncc(C(F)(F)F)cn4)C3)nccc12` showed a %max [2, 6] of 80%.

For `Cc1cc(C)c2c(n1)sc1c(N3CCC3)ncnc12`, the predicted hepatic clearance [3] was 20 mL/min/kg, the %max [2, 6] was 59% and the Kp [4] was 6.49. It also gave a predicted hepatic clearance [5] of 64 mL/min/kg.

With `Cc1cc(C)c2c(n1)sc1c(NCc3ccc4sccc4c3)ncnc12` the EC50 ([1]; cho) was “Not Active”.

For `Cc1cc(C)c2c(n1)sc1c(C3CCN(C(=O)C4(C)CC4)CC3)ncnc12`, the predicted hepatic clearance [3] was 11 mL/min/kg, the EC50 ([1]; read-out: EC50) was 0.234 µM and the %max [2, 6] was 72%. It also gave a Kp [4] of 0.54 and a predicted hepatic clearance [5] of 59 mL/min/kg.

For `Cc1cc(C)c2c(n1)sc1c(NCc3ccc(C(F)(F)F)cn3)ncnc12`, the EC50 ([1]; cho) was “Not Active”.

With `COc1ccc(CNc2ncnc3c2oc2nc(C)cc(C)c23)cc1F` the EC50 ([1]; cho) was “Not Active”.

For `Cc1cc(C)c2c(n1)sc1c(C3CCNCC3)ncnc12`, the %max [2, 6] was 44%.

For `COc1ccc(C2CC2Nc2ncnc3c2sc2nc(C)cc(C)c23)cc1` (stereo not given), the %max [2, 6] was 61%.

Work on `Cc1cc(C)c2c(n1)sc1c(NC3CCCC3)nccc12` yielded a %max [2, 6] of 71%.

In the case of `Cc1cc(C)c2c(n1)sc1c(C)ncnc12`, the %max [2, 6] is reported as 58%.

Work on `Cc1cc(C)c2c(n1)sc1c(NCc3ccc(OC(F)F)cc3)ncnc12` yielded an EC50 ([1]; read-out: EC50) of 4.01 µM and a %max [2, 6] of 45%.

`Cc1cc(C)c2c(n1)sc1c(NC3CC(c4ccncc4)C3)ncnc12` (stereo not given) showed an EC50 ([1]; read-out: EC50) of 0.341 µM and a %max [2, 6] of 67%.

In the case of `COCC1CN(c2ncnc3c2sc2nc(C)cc(C)c23)C1`, the %max [2, 6] is reported as 50%.

Work on `Cc1cc(C)c2c(n1)sc1c(N3CC(F)(F)C3)ncnc12` yielded a %max [2, 6] of 69%.

`Cc1cc(C)c2c(n1)sc1c(NCc3ccc4c(n3)CCC4)ncnc12` gave an EC50 ([1]; read-out: EC50) of 2.56 µM and a %max [2] of 30%.

For `Cc1cc(C)c2c(n1)sc1c(OCc3ccc(C(C)(C)O)cc3)ncnc12`, the EC50 ([1]; read-out: EC50) was 8.74 µM and the %max [2, 6] was 40%.

`Cc1cc(C)c2c(n1)sc1c(N3CCCC3)nccc12` showed a predicted hepatic clearance [3] of 19 mL/min/kg, a %max [2, 6] of 98% and a Kp [4] of 37.1. The predicted hepatic clearance [5] was 68 mL/min/kg.

`Cc1cc(C)c2c(n1)oc1c(NC3CC3)ncnc12` showed a %max [2, 6] of 64%.

For `Cc1cc(C)c2c(n1)sc1c(NCc3ccc(CN4CCOCC4)cc3)ncnc12`, the EC50 ([1]; read-out: EC50) was 1.11 µM and the %max [2, 6] was 47%.

In the case of `Cc1cc(C)c2c(n1)sc1c(N3CCCC3)ncnc12`, the predicted hepatic clearance [3] is reported as 18 mL/min/kg, the %max [2, 6] is reported as 67% and the Kp [4] is reported as 5.36. It also gave a predicted hepatic clearance [5] of 68 mL/min/kg.

Work on `Cc1cc(C)c2c(n1)sc1c(C3CCOCC3)ncnc12` yielded an EC50 ([1]; read-out: EC50) of 0.152 µM and a %max [2, 6] of 99%.

`COc1ccc(CNc2nccc3c2sc2nc(C)cc(C)c23)cc1F` gave a %max [2, 6] of 90%.

Molecule `Cc1cc(C)c2c(n1)oc1c(NC3CCC3)ncnc12` has a %max [2, 6] of 44%.

With `Cc1cc(C)c2c(n1)sc1c(NCc3ccc(F)c(Cl)c3)ncnc12` the EC50 ([1]; cho) was “Not Active”.

`Cc1cc(C)c2c(n1)sc1c(NC3CCC3)nccc12` gave a predicted hepatic clearance [3] of 20 mL/min/kg, a %max [2, 6] of 90% and a Kp [4] of 10.4. For the same molecule, the predicted hepatic clearance [5] was 69 mL/min/kg.

For `Cc1cc(C)c2c(n1)sc1c(C3CCN(CC4CC4)CC3)ncnc12`, the EC50 ([1]; cho) was “Not Active”.

Work on `Cc1cc(C)c2c(n1)sc1c(-c3nccs3)ncnc12` yielded a %max [2, 6] of 62%.

With `Cc1cc(C)c2c(n1)sc1c(C3CC3)ncnc12` the %max [2, 6] was 62%.

With `Cc1cc(C)c2c(n1)sc1c(N3CC4(COC4)C3)ncnc12` the predicted hepatic clearance [3] was 18 mL/min/kg, the %max [2, 6] was 84% and the Kp [4] was 4.47. For the same molecule, the predicted hepatic clearance [5] was 63 mL/min/kg.

`Cc1cc(C)c2c(n1)sc1c(N(C)C)nccc12` showed a %max [2, 6] of 82%.

Source: ChEMBL document CHEMBL5029174, “Discovery of structurally distinct tricyclic M4 positive allosteric modulator (PAM) chemotypes - Part 2” (Bioorg Med Chem Lett, 2021)
